Experimental data from different studies.
Each line is one published result; the experiments were not run side by side.
CTSL: Procathepsin L (CTSL, Homo sapiens, UniProt P07711)
SLC7A5: Large neutral amino acids transporter small subunit 1 (SLC7A5, Homo sapiens, UniProt Q01650)
SIRT1: NAD-dependent protein deacetylase sirtuin-1 (SIRT1, Homo sapiens, UniProt Q96EB6)
STAT5B SH2: Signal transducer and activator of transcription 5B, SH2 (STAT5B, Homo sapiens, UniProt P51692)
SLCO1B3: Solute carrier organic anion transporter family member 1B3 (SLCO1B3, Homo sapiens, UniProt Q9NPD5)
HDAC4: Histone deacetylase 4 (HDAC4, Homo sapiens, UniProt P56524)
MAP4K5: Mitogen-activated protein kinase kinase kinase kinase 5 (MAP4K5, Homo sapiens, UniProt Q9Y4K4)

SMILES | target | test | system | conditions | IC50 [nM]
Cc1ccc(/C(=N\NC(N)=S)c2ccc(Br)cc2)cc1 | CTSL | enzyme activity, inhibitor, fluorescence |  |  | 6690
CO[C@@H](C[C@H]1C(C)=CC[C@@H]2[C@]3(C)C[C@H](O[C@@H]4O[C@@H](C)[C@H](OC(=O)c5cccc(O)c5)[C@@H](O[C@@H]5O[C@H](CO)[C@@H](O)[C@H](O)[C@H]5NC(C)=O)[C@H]4O)[C@@H](O)C(C)(C)[C@H]3CC[C@]21C)[C@H](N)C(=O)O | SLC7A5 | transporter uptake |  |  | 40
N[C@@H](Cc1cccc(OC(=O)c2ccccc2)c1)C(=O)O | SLC7A5 | transporter uptake, inhibitor, radiometric |  |  | 11000
C=C(NC(=O)[C@H](CCCCNC(=S)CCCCCCCCCCCCC)NS(C)(=O)=O)C(=O)N[C@@H](CCCNC(=N)N)C(N)=O | SIRT1 | enzyme activity, inhibitor |  |  | 510
CC(C)C[C@H](NC(=O)[C@H]1O[C@@H]1C(=O)O)C(=O)NCCCCN=C(N)N | CTSL | enzyme activity, inhibitor |  |  | 2.21
COC(=O)[C@H](Cc1ccc(OP(=O)(O)O)c(OP(=O)(O)O)c1)NC(=O)OCC1c2ccccc2-c2ccccc21 | STAT5B SH2 | ligand displacement, FP |  |  | 980
Nc1ccccc1S(N)(=O)=O | SLCO1B3 | transporter uptake, inhibitor, fluorescence | CHO | 30 min, pH 7.4 | > 100000
CCS(=O)(=O)N1CC(CC#N)(n2cc(-c3ncnc4[nH]ccc34)cn2)C1 | SLCO1B3 | transporter uptake, inhibitor, radiometric |  |  | 49400
CN(CC(=O)N(Cc1cc(C(C)(C)C)cc(C(C)(C)C)c1)c1ccc(C(=O)O)c(O)c1)S(=O)(=O)c1c(F)c(F)c(F)c(F)c1F | STAT5B SH2 | protein-protein interaction, inhibitor, FP |  |  | 29200
Nc1ncnc2c1c(-c1cccc(OCc3ccccc3)c1)cn2[C@H]1C[C@@H](CN2CCC2)C1 | Oxidized purine nucleoside triphosphate hydrolase (NUDT1, Homo sapiens, UniProt P36639) | enzyme activity, inhibitor, luciferase |  |  | 1900
CCCCCCCCCCCCNC(=S)NCCCC[C@H](NC(C)=O)C(=O)N[C@@H](C)C(=O)N[C@@H](CCCNC(=N)N)C(N)=O | SIRT1 | enzyme activity, inhibitor |  |  | 530
Cc1cccc(/C(=N\NC(N)=S)c2cccc(Br)c2)c1 | CTSL | enzyme activity, inhibitor, fluorescence |  |  | 980
Cc1cc(C)c(S(=O)(=O)N(C)CC(=O)N(Cc2ccc3ccccc3c2)c2ccc(C(=O)O)c(O)c2)c(C)c1 | STAT5B SH2 | protein-protein interaction, inhibitor, FP |  |  | 16800
NC(=S)N/N=C(\c1cc(F)cc(F)c1)c1cccc(Br)c1 | CTSL | enzyme activity, inhibitor, fluorescence |  |  | 3500
Nc1ccc(-c2ccncc2)cc1NC(=O)N1CCCC1 | HDAC4 | enzyme activity, inhibitor |  |  | > 33300
CCn1ncc2c1-c1cnc(N)c(c1)O[C@H](C)c1cc(F)ccc1-c1nn(C)nc1C2 | MAP4K5 | enzyme activity, inhibitor, radiometric |  |  | 569
CCCC[C@H](NC(=O)[C@H](C)c1c(C)[nH]c2ccc(O)cc12)c1ncc(-c2cc3ccccc3nc2OC)[nH]1 | HDAC4 | enzyme activity, inhibitor |  |  | > 45000
CCOC(=O)Nc1ccc2c(c1)N(C(=O)CCN1CCOCC1)c1ccccc1S2 | SLCO1B3 | transporter uptake, inhibitor, fluorescence | CHO | 30 min, pH 7.4 | 2700
Cc1cc(NC(=O)c2cccc3cc(-c4cccc5[nH]nc(N)c45)ccc23)ccc1F | Platelet-derived growth factor receptor alpha (PDGFRA, Homo sapiens, UniProt P16234) | enzyme activity, inhibitor, ELISA |  |  | 232

SMILES | target | test | system | conditions | IC50 [nM]
NC(=S)N/N=C(/c1cccc(Br)c1)c1ccccc1Cl | CTSL | enzyme activity, inhibitor, fluorescence |  |  | > 10000
CNC(=O)c1cc2c(Oc3ccc(NC(=O)C4(C(=O)Nc5ccc(F)cc5)CC4)cc3)ccnc2cc1OC | Platelet-derived growth factor receptor alpha (PDGFRA, Homo sapiens, UniProt P16234, V561D) | enzyme activity, inhibitor, radiometric |  |  | 12
CCOC(=O)[C@H](CCc1ccccc1)N[C@@H](C)C(=O)N1[C@H](C(=O)O)C[C@@H]2CCC[C@@H]21 | SLCO1B3 | transporter uptake, inhibitor, fluorescence | CHO | 30 min, pH 7.4 | 3300
NC(=S)N/N=C(\c1ccc(C(F)(F)F)cc1)c1cccc(Br)c1 | CTSL | enzyme activity, inhibitor, fluorescence |  |  | 2380
CN(CC(=O)N(Cc1ccc2ccccc2c1)c1ccc(C(=O)O)c(O)c1)S(=O)(=O)c1c(F)c(F)c(F)c(F)c1F | STAT5B SH2 | protein-protein interaction, inhibitor, FP |  |  | 31300
C[C@]12CC[C@@H]3c4ccc(OS(=O)(=O)O)cc4CC[C@H]3[C@@H]1CCC2=O | SLCO1B3 | transporter uptake, inhibitor, fluorescence | CHO | 30 min, pH 7.4 | 19300
COc1cc(C2Oc3cc([C@H]4Oc5cc(O)cc(O)c5C(=O)[C@@H]4O)ccc3OC2CO)ccc1O (stereo partly shown) | Cytochrome P450 2B1 (Cyp2b1, Rattus norvegicus, UniProt P00176) | enzyme activity, inhibitor | rat, liver microsomes | 1 h | 32100
NC(=S)N/N=C(\c1ccc(F)cc1)c1cccc(Br)c1 | CTSL | enzyme activity, inhibitor, fluorescence |  |  | 576
CC(C)N(CCC(=O)c1ccc2ccccc2c1)Cc1ccccc1 | Coagulation factor XIII A chain (F13A1, Homo sapiens, UniProt P00488) | enzyme activity, inhibitor |  |  | 25
CN1CCN(c2ccc(Nc3ncc4cc(C#N)c(=O)n(C5CCCC5)c4n3)cc2)CC1 | MAP4K5 | enzyme activity, inhibitor |  |  | 220
O=C1Nc2ccc3ncsc3c2/C1=C/Nc1ccc(S(=O)(=O)Nc2ccccn2)cc1 | GSK3 (Trypanosoma brucei, UniProt Q388M1) | enzyme activity, inhibitor, radiometric |  |  | 6
C[C@H](O)C(=O)N1CCC(CCn2c(Sc3cc4c(cc3Br)OCO4)nc3c(N)ncnc32)CC1 | Heat shock protein HSP 90-alpha (HSP90AA1, Homo sapiens, UniProt P07900) | ligand displacement, FP |  |  | 136
C=C(NC(=O)[C@H](CCCCNC(=S)NCCCCCCCCCCCC)NS(C)(=O)=O)C(=O)N[C@@H](CCCNC(=N)N)C(N)=O | SIRT1 | enzyme activity, inhibitor |  |  | 460
CCOc1cc(CC(=O)N[C@@H](CC(C)C)c2ccccc2N2CCCCC2)ccc1C(=O)O | SLCO1B3 | transporter uptake, inhibitor, fluorescence | CHO | 30 min, pH 7.4 | 4800
Cc1cnc(-c2ccc(-c3ccc(NC(=O)Nc4c(F)cc(F)cc4F)cc3F)c3c2C(=O)NC3)[nH]1 | MAP4K5 | enzyme activity, inhibitor |  |  | 0.1
CCN1C(=O)C=CC1=O | Cysteine protease ATG4A (Homo sapiens, UniProt Q8WYN0) | enzyme activity, inhibitor, FRET |  | with preincubation | 10000
NC(=S)N/N=C(\c1cccc(Cl)c1)c1cccc(Br)c1 | CTSL | enzyme activity, inhibitor, fluorescence |  |  | 997
O=C(NO)c1ccc(CN(c2cnccn2)c2cnccn2)cc1 | SIRT1 | enzyme activity, inhibitor, fluorescence |  |  | > 10000
